In ChEMBL document CHEMBL1153055, “Synthesis and evaluation of 5-benzylidene(thio)barbiturate-beta-D-glycosides as mushroom tyrosinase inhibitors” (Bioorg Med Chem Lett, 2009) one finds IC50 and inhibition data, which are given here for 19 compounds.

The source made the active and inactive calls. The rule behind the calls is not given here.

The first test addresses T1, Tyrosinase (Agaricus bisporus, UniProt O42713).
T1 sequence (O42713 whole entry): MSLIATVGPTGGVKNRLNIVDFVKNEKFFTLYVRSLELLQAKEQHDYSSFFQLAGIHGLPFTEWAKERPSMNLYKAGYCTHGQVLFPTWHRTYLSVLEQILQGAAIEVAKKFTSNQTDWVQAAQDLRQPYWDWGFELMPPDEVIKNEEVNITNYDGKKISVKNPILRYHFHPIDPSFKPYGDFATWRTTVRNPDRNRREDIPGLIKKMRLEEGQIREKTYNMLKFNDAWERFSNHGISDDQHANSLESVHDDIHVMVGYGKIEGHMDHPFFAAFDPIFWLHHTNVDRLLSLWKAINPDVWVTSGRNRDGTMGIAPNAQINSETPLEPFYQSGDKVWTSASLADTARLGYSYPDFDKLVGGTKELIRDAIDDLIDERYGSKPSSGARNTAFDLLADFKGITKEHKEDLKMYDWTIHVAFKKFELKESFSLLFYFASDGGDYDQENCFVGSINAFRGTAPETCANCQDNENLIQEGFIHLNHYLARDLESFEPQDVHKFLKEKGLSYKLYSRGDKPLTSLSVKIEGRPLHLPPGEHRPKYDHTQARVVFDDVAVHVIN
Briefly: Inhibition of diphenolase activity of mushroom tyrosinase.
Conditions: not given
A word on the IC50: it is the midpoint of a concentration-inhibition curve. Low values mean higher potency, high ones lower potency. Regarding `CC(=O)OC[C@H]1O[C@@H](Oc2ccc(C=C3C(=O)NC(=O)NC3=O)cc2)[C@H](OC(C)=O)[C@@H](OC(C)=O)[C@@H]1OC(C)=O`, it took 1270 µM to reach half-maximal inhibition (IC50).

In the case of `O=C1NC(=S)NC(=O)C1=Cc1ccc(O[C@@H]2O[C@H](CO)[C@@H](O)[C@@H](O)[C@H]2O)cc1`, the midpoint of inhibition, the IC50, lay at 1160 µM.

Take `CC(=O)OC[C@H]1O[C@@H](Oc2cccc(C=C3C(=O)NC(=O)NC3=O)c2)[C@H](OC(C)=O)[C@@H](OC(C)=O)[C@@H]1OC(C)=O`: the IC50 was > 3000 µM.

`CC(=O)OC[C@H]1O[C@@H](Oc2ccc(C=C3C(=O)NC(=O)NC3=O)cc2)[C@H](OC(C)=O)[C@H](OC(C)=O)[C@@H]1OC(C)=O` registered an IC50 of 1500 µM.

On to `O=C1NC(=O)C(=Cc2ccc(O[C@@H]3O[C@H](CO)[C@@H](O)[C@@H](O)[C@H]3O)cc2)C(=O)N1`, for which half-maximal inhibition (IC50) was put at 1630 µM.

In turn, `CC(=O)OC[C@H]1O[C@@H](Oc2ccc(C=C3C(=O)NC(=S)NC3=O)cc2O)[C@H](OC(C)=O)[C@@H](OC(C)=O)[C@@H]1OC(C)=O` came in with an IC50 of 50 µM.

In turn, `CC(=O)OC[C@H]1O[C@@H](Oc2ccc(C=C3C(=O)NC(=O)NC3=O)c(O)c2)[C@H](OC(C)=O)[C@@H](OC(C)=O)[C@@H]1OC(C)=O` gave an IC50 of 1730 µM.

Compound `CC(=O)OC[C@H]1O[C@@H](Oc2ccccc2C=C2C(=O)NC(=S)NC2=O)[C@H](OC(C)=O)[C@@H](OC(C)=O)[C@@H]1OC(C)=O` returned an IC50 of 430 µM.

For `CC(=O)OC[C@H]1O[C@@H](Oc2ccccc2C=O)[C@H](OC(C)=O)[C@@H](OC(C)=O)[C@@H]1OC(C)=O`, the IC50 is > 3000 µM.

Regarding `CC(=O)OC[C@H]1O[C@@H](Oc2ccc(C=O)cc2)[C@H](OC(C)=O)[C@H](OC(C)=O)[C@@H]1OC(C)=O`, the IC50 was 780 µM.

As for `CC(=O)OC[C@H]1O[C@@H](Oc2ccc(C=O)c(O)c2)[C@H](OC(C)=O)[C@@H](OC(C)=O)[C@@H]1OC(C)=O`, the 50% inhibitory concentration (IC50) was > 3000 µM.

Compound `CC(=O)OC[C@H]1O[C@@H](Oc2ccc(C=C3C(=O)NC(=S)NC3=O)cc2)[C@H](OC(C)=O)[C@H](OC(C)=O)[C@@H]1OC(C)=O` came in with an IC50 of 340 µM.

Regarding `CC(=O)OC[C@H]1O[C@@H](Oc2ccc(C=C3C(=O)NC(=S)NC3=O)c(O)c2)[C@H](OC(C)=O)[C@@H](OC(C)=O)[C@@H]1OC(C)=O`, the midpoint of inhibition, the IC50, lay at 280 µM.

With `CC(=O)OC[C@H]1O[C@@H](Oc2ccccc2C=C2C(=O)NC(=O)NC2=O)[C@H](OC(C)=O)[C@@H](OC(C)=O)[C@@H]1OC(C)=O`, the IC50 was > 3000 µM.

As for `CC(=O)OC[C@H]1O[C@@H](Oc2ccc(C=C3C(=O)NC(=O)NC3=O)cc2O)[C@H](OC(C)=O)[C@@H](OC(C)=O)[C@@H]1OC(C)=O`, the IC50 is 130 µM.

For the compound `CC(=O)OC[C@H]1O[C@@H](Oc2cccc(C=O)c2)[C@H](OC(C)=O)[C@@H](OC(C)=O)[C@@H]1OC(C)=O`, the IC50 is > 3000 µM.

`CC(=O)OC[C@H]1O[C@@H](Oc2ccc(C=C3C(=O)NC(=S)NC3=O)cc2)[C@H](OC(C)=O)[C@@H](OC(C)=O)[C@@H]1OC(C)=O` registered a 50% inhibitory concentration (IC50) of 230 µM.

As to `CC(=O)OC[C@H]1O[C@@H](Oc2ccc(C=O)cc2O)[C@H](OC(C)=O)[C@@H](OC(C)=O)[C@@H]1OC(C)=O`, half-maximal inhibition (IC50) was put at 430 µM.

For `CC(=O)OC[C@H]1O[C@@H](Oc2cccc(C=C3C(=O)NC(=S)NC3=O)c2)[C@H](OC(C)=O)[C@@H](OC(C)=O)[C@@H]1OC(C)=O`, the IC50 stood at 870 µM.

The next test has as its target T2, Tyrosinase (Agaricus bisporus) (UniProt O42713).
T2 sequence (whole entry): T1 sequence (O42713 whole entry)
Briefly: Irreversible inhibition of mushroom tyrosinase assessed as oxidation of L-DOPA at 0.8 mmol/L […].
Conditions: not given
The essentials: (§1)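 Mushroom tyrosinase was run with L-DOPA as substrate. Enzyme concentration was varied at fixed inhibitor levels of 0, 0.5, 0.8 and 1.0 mmol/L. Rate (V) was plotted against enzyme concentration [E] for each inhibitor level to judge whether inhibition was reversible or irreversible.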
Turning to `CC(=O)OC[C@H]1O[C@@H](Oc2ccc(C=C3C(=O)NC(=O)NC3=O)cc2O)[C@H](OC(C)=O)[C@@H](OC(C)=O)[C@@H]1OC(C)=O`, the inhibition entry is “Active”.

In a further test the target is T2, Tyrosinase (Agaricus bisporus). Put plainly: Irreversible inhibition of mushroom tyrosinase assessed as oxidation of L-DOPA at 1 mmol/L […].
Conditions: not given
An outline of the steps: as §1
Turning to `CC(=O)OC[C@H]1O[C@@H](Oc2ccc(C=C3C(=O)NC(=S)NC3=O)cc2O)[C@H](OC(C)=O)[C@@H](OC(C)=O)[C@@H]1OC(C)=O`, the inhibition entry is “Active”.

The target is the same in a further test. The note with it: 0.5 mmol/L.
Regarding `CC(=O)OC[C@H]1O[C@@H](Oc2ccc(C=O)cc2O)[C@H](OC(C)=O)[C@@H](OC(C)=O)[C@@H]1OC(C)=O`, the inhibition result is “Active”.
